These results are taken from ChEMBL document CHEMBL1149196 (J Med Chem, 2004).

Molecules are shown by their SMILES. A value given as a limit tells only on which side of the number the result lay.

The target of test [1] is Norepinephrine transporter (Rattus norvegicus, UniProt Q9WTR4). Description: Ability to inhibit high affinity uptake of [3H]NE at Norepinephrine transporter (NET) using rat brain parietal/occipital cortex. In kind it is tissue-based. In short, it runs like this:
(§1)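 Rat synaptosomal (P2) uptake: striatum for DAT, midbrain for SERT, parietal/occipital cortex for NET, in modified KRH pH 7.4 with nialamide. Drug preincubated 30 min at 4 °C, then 15 min at 37 °C. [3H]amine final ~5 nM (DA, 5-HT) or 9 nM (NE), 5 min uptake, stopped with cold Na-free buffer and filtered. Background from 0 °C tubes. IC50 converted to Ki by Cheng–Prusoff. Mean ± SE, ≥3 experiments.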

Test [2] concerns the target Sodium-dependent dopamine transporter (Rattus norvegicus, UniProt P23977). Description: Ability to inhibit high affinity uptake of [3H]DA at Dopamine transporter (DAT) using rat brain striatum. It counts as tissue-based. In short, it runs like this: as §1
For test [3], the target named is Monoamine transporters; serotonin & dopamine (Rattus norvegicus) (UniProt P31652+P23977). The test is described as follows: Ratio of affinity for serotonin transporter to that of dopamine transporter. It counts as protein assay. In short, it runs like this:
(§2)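 Ratios of Ki values from rat synaptosomal [3H]amine uptake inhibition at SERT (midbrain), DAT (striatum) and NET (parietal/occipital cortex). Ki came from IC50 via Cheng–Prusoff.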

The target of test [4] is Monoamine transporters; Norepinephrine & serotonin (Rattus norvegicus) (UniProt P31652+Q9WTR4). Description: Ratio of affinity for Norepinephrine transporter to that of Serotonin transporter. It counts as protein assay. In short, it runs like this: as §2
Test [5] has as its target T1, Sodium-dependent serotonin transporter (Rattus norvegicus, UniProt P31652). The test is described as follows: (§3) Ability to inhibit high affinity uptake of [3H]-5-HT at Serotonin transporter (SERT) using rat midbrain. It counts as tissue-based. In short, it runs like this: as §1
Target sequence in this assay (P31652 whole entry): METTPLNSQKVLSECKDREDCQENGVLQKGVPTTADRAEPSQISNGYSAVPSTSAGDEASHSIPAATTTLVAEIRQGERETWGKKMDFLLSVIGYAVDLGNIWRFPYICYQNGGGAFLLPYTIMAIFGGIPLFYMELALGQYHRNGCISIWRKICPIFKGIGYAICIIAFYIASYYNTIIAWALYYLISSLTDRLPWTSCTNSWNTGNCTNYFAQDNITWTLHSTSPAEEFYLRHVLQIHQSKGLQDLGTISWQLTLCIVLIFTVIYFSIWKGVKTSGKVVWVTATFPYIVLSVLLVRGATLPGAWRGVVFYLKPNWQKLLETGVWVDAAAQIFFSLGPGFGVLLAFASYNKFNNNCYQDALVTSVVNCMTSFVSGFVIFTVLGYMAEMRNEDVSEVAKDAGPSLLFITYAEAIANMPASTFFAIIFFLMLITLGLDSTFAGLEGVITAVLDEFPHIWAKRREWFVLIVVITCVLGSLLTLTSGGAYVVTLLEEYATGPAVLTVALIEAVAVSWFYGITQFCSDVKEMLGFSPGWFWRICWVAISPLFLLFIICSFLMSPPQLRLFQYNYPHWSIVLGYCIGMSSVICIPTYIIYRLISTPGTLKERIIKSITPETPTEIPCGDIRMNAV
Test [6] concerns the target T1, Sodium-dependent serotonin transporter. Described as §3. In kind it is tissue-based. In short, it runs like this:
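Rat midbrain P2 synaptosomes in ice-cold modified KRH buffer (pH 7.4, with 0.01 mM nialamide). Drug preincubated 30 min at 4 °C, then 15 min at 37 °C. Uptake started with ~5 nM [3H]5-HT (final) and run 5 min. Stopped with cold sodium-free glucosamine buffer and GF/C filtration. IC50 by LIGAND, converted to Ki by Cheng–Prusoff. Mean ± SE of ≥3 experiments.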
Target sequence in this assay (P31652 whole entry, looked up): as the sequence (P31652 whole entry) above
The source holds these as a separate data set.

Sodium-dependent dopamine transporter, sequence (P23977 whole entry): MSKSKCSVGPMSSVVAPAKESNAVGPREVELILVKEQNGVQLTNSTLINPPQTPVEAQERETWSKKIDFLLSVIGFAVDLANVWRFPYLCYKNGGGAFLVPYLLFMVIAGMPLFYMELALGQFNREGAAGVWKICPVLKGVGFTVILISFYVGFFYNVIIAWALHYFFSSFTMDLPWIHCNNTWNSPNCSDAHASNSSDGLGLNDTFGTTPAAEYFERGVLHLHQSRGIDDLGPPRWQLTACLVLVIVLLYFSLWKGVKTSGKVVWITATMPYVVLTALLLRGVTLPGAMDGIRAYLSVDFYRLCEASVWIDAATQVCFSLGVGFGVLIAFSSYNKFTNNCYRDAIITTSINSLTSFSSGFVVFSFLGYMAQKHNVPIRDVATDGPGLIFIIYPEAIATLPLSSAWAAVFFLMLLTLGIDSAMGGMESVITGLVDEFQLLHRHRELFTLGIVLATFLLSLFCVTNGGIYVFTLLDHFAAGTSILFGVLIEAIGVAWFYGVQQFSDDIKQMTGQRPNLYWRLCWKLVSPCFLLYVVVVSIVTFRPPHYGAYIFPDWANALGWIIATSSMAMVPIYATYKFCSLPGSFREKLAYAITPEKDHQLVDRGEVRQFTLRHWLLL
Monoamine transporters; serotonin & dopamine (Rattus norvegicus), sequence (P23977 whole entry, looked up): as the sequence (P23977 whole entry) above
Monoamine transporters; serotonin & dopamine (Rattus norvegicus), sequence (P31652 whole entry, looked up): as the sequence (P31652 whole entry) above
Norepinephrine transporter, sequence (Q9WTR4 whole entry): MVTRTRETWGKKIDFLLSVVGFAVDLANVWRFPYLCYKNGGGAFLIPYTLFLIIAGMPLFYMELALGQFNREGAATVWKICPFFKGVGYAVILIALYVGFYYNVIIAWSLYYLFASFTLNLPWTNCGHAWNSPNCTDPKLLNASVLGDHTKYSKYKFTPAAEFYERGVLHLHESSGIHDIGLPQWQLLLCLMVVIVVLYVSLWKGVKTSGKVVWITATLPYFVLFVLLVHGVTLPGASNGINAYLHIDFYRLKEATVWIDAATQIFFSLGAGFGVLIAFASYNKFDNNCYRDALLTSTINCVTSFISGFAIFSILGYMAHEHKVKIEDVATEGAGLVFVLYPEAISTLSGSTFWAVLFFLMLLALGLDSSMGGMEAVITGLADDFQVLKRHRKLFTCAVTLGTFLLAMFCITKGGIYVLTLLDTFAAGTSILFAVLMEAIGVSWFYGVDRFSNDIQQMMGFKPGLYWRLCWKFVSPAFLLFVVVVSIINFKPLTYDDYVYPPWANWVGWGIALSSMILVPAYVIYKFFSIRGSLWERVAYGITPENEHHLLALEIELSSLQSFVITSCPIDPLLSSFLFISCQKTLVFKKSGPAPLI

Broadly, the Ki is the equilibrium dissociation constant of an inhibitor or competing ligand from its target. Lower therefore signals a stronger hold on the target. Consider `CN1CC[C@H](c2ccc(Cl)cc2)[C@@H](COC(=O)NC23CC4CC(CC(C4)C2)C3)C1`, for which the Ki in test [1] is 56 nM; in test [2], 56 nM; in test [5] it was 37 nM. Besides, the Ratio is 0.66 in test [3] and 1.5 in test [4].

Regarding `CN1CC[C@H](c2ccc(Cl)cc2)[C@@H](CC(=O)NCc2ccccc2)C1`, the figures for the inhibition constant (Ki) in test [1], in test [2] and in test [5] were 107 nM, 270 nM and 191 nM, respectively. The Ratio in test [3] is 0.71; in test [4] it was 0.56.

Take `CNC(=O)C[C@H]1CN(C)CC[C@@H]1c1ccc(Cl)cc1`: the Ki in test [1] amounted to 251 nM; in test [5], 2270 nM. For the same compound, the Ratio in test [3] stood at 2.5; in test [4], 0.11.

On to `CN1CC[C@H](c2ccc(Cl)cc2)[C@@H](C(=O)O)C1`, for which the Ki was found to be 282000 nM in test [6] and 131000 nM in test [5]. Moreover, the Ratio in test [3] was found to be 0.76; in test [4], 2.2.

For `CN1CC[C@H](c2ccc(Cl)cc2)[C@@H](CCC(=O)NC23CC4CC(CC(C4)C2)C3)C1`, the results for the inhibition constant (Ki) in test [1], in test [2] and in test [5] were 152 nM, 446 nM and 585 nM, respectively. Also, the Ratio in test [3] is 1.3; in test [4] it was 0.26.

As to `CN1CC[C@H](c2ccc(Cl)cc2)C(C(=O)N2CCCC2)C1` (some centres not stated), the affinity in test [1], expressed as Ki, was 2000 nM.

In the case of `CN1CC[C@H](c2ccc(Cl)cc2)[C@@H](CC(=O)N(C)Cc2ccccc2)C1`, the Ki in test [1] came out at 32 nM; in test [2] it was 165 nM; in test [5] it was 66 nM. Further, the Ratio in test [3] stood at 0.4; in test [4] it was 0.49.

Consider `CCNC(=O)OC[C@H]1CN(C)CC[C@@H]1c1ccc(Cl)cc1`, for which the figures for the Ki in test [1], in test [2] and in test [5] were 100 nM, 181 nM and 854 nM, respectively. Also, the Ratio worked out at 4.7 in test [3] and 0.12 in test [4].

Consider `COC(=O)/C=C/[C@H]1CN(C)CC[C@@H]1c1ccc(Cl)cc1`, for which the values for the Ki in test [1], in test [2] and in test [5] were 272 nM, 53 nM and 501 nM, respectively. Besides, the figures for the Ratio in test [3] and in test [4] were 9.5 and 0.54, respectively.

As for `CN1CC[C@H](c2ccc(Cl)cc2)[C@@H](CC(=O)O)C1`, the Ki in test [1] was 3810 nM; in test [2] it was 3010 nM; in test [5] it was more than 10000 nM.

For `CN1CC[C@H](c2ccc(Cl)cc2)[C@@H](CCC(=O)Nc2ccccc2)C1`, the Ki in test [1] came to 56 nM; in test [2], 201 nM; in test [5], 354 nM. Besides, the Ratio in test [3] was determined as 1.8; in test [4] it was 0.16.

With `CN1CC[C@H](c2ccc(Cl)cc2)[C@@H](CC(=O)NC23CC4CC(CC(C4)C2)C3)C1`, the values for the Ki in test [1], in test [2] and in test [5] were 1080 nM, 706 nM and 376 nM, respectively. The Ratio was 0.53 in test [3] and 2.9 in test [4].

Regarding `CN1CC[C@H](c2ccc(Cl)cc2)[C@@H](C(=O)OC(C)(C)C)C1`, the values for the inhibition constant Ki in test [1], in test [2] and in test [5] were 350 nM, 318 nM and 5750 nM, respectively. Besides, the Ratio is 18 in test [3] and 0.061 in test [4].

For `CN1CC[C@H](c2ccc(Cl)cc2)[C@@H](C(=O)OCCCCCc2ccccc2)C1`, the Ki in test [1] worked out at 382 nM; in test [2] it was 53 nM; in test [5], 1790 nM. The Ratio came out at 34 in test [3] and 0.21 in test [4].

In the case of `CN1CC[C@H](c2ccc(Cl)cc2)[C@@H](CCCO)C1`, the Ki in test [1] amounted to 564 nM; in test [2] it was 16 nM; in test [5] it was 2810 nM. For the same compound, the Ratio in test [3] is 175; in test [4], 0.2.

`CN1CC[C@H](c2ccc(Cl)cc2)[C@@H](CC(=O)OCCCc2ccccc2)C1`: the Ki in test [1] turned out to be 48 nM; in test [2] it was 36 nM; in test [5], 82 nM. The Ratio is 2.3 in test [3] and 0.59 in test [4].

In the case of `CN1CC[C@H](c2ccc(Cl)cc2)[C@@H](COC(=O)Nc2ccccc2)C1`, the Ki in test [1] was determined as 33 nM; in test [2] it was 91 nM; in test [5] it was 1290 nM. For the same compound, the Ratio was determined as 14 in test [3] and 0.026 in test [4].

Regarding `CN1CC[C@H](c2ccc(Cl)cc2)[C@@H](CCC(=O)O)C1`, the results for the inhibitory constant (Ki) in test [1], in test [2] and in test [5] were 425 nM, 1300 nM and 4540 nM, respectively. Further, the Ratio amounted to 3.5 in test [3] and 0.094 in test [4].

Consider `CCC[C@H]1CN(C)CC[C@@H]1c1ccc(Cl)cc1`, for which the figures for the Ki in test [1], in test [2] and in test [5] were 6.5 nM, 20 nM and 228 nM, respectively. Also, the Ratio in test [3] amounted to 11; in test [4], 0.029.

Consider `CN1CC[C@H](c2ccc(Cl)cc2)[C@@H](COC(=O)c2ccccc2)C1`, for which the values for the Ki in test [1], in test [2] and in test [5] were 389 nM, 273 nM and 296 nM, respectively. Further, the Ratio in test [3] amounted to 1.1; in test [4], 1.3.

As to `CCOC(=O)C[C@H]1CN(C)CC[C@@H]1c1ccc(Cl)cc1`, the Ki in test [1] was 101 nM; in test [2] it was 79 nM; in test [5], 191 nM. For the same compound, the figures for the Ratio in test [3] and in test [4] were 2.4 and 0.53, respectively.

Regarding `CN1CC[C@H](c2ccc(Cl)cc2)C(C(=O)N(C)C)C1` (some centres not stated), the Ki came to 569 nM in test [1], 2140 nM in test [2] and 18900 nM in test [5]. The Ratio was 8.8 in test [3] and 0.03 in test [4].

Consider `CC(=O)OC[C@H]1CN(C)CC[C@@H]1c1ccc(Cl)cc1`, for which the Ki was 235 nM in test [1], 599 nM in test [2] and 901 nM in test [5]. Further, the figures for the Ratio in test [3] and in test [4] were 1.5 and 0.26, respectively.

Consider `C=CCOC[C@H]1CN(C)CC[C@@H]1c1ccc(Cl)cc1`, for which the Ki came out at 20 nM in test [1], 60 nM in test [2] and 231 nM in test [5]. Besides, the Ratio amounted to 3.9 in test [3] and 0.087 in test [4].

`COC(=O)CC[C@H]1CN(C)CC[C@@H]1c1ccc(Cl)cc1`: the Ki came out at 31 nM in test [1], 68 nM in test [2] and 255 nM in test [5]. Further, the results for the Ratio in test [3] and in test [4] were 3.8 and 0.12, respectively.

`CN1CC[C@H](c2ccc(Cl)cc2)C(C(=O)Oc2ccccc2)C1` (some centres not stated): the Ki in test [1] is 2180 nM; in test [2] it was 906 nM; in test [5], 2120 nM. The figures for the Ratio in test [3] and in test [4] were 2.3 and 1, respectively.

As to `CN1CC[C@H](c2ccc(Cl)cc2)[C@@H](CC(=O)N(C)C)C1`, the Ki was 46 nM in test [1], 16 nM in test [2] and 1990 nM in test [5]. In addition, the Ratio in test [3] worked out at 125; in test [4], 0.023.

As for `CN1CC[C@H](c2ccc(Cl)cc2)[C@@H](CCCF)C1`, the Ki in test [1] was determined as 356 nM; in test [2] it was 43 nM; in test [5], 5190 nM. The Ratio in test [3] is 120; in test [4] it was 0.069.
